Laboratory results taken from PMC3612139 (Bioorganic chemistry, 2013).

Test system: HL-60 promyelocytes
Assay: HL-60 differentiation
Type: cell-based
Conditions: Homo sapiens, HL-60, read-out: HL-60 differentiation EC50
Outline: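 Differentiation of HL-60 promyelocytes to monocytes, scored as the percentage of cells reducing nitro blue tetrazolium. EC50 taken from dose–response curves as the concentration giving 50% maturation. Ratio is the average of test compound EC50 over 1α,25-(OH)2D3 EC50. Run in duplicate on at least two occasions.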

## C=C1/C(=C\C=C2/CCC[C@]3(C)[C@@H]([C@H](C)CCCC(C)(C)O)CC[C@@H]23)C[C@@H](O)C[C@@H]1O [Compound 1, 1α,25-Dihydroxyvitamin D3]
  EC50: 2 nM
